The values below come from ChEMBL document CHEMBL2311356, “The effect of 17-N substituents on the activity of the opioid κ receptor in nalfurafine derivatives” (Bioorg Med Chem Lett, 2013).

The target of experiment [1] is Kappa-type opioid receptor (Cavia porcellus, UniProt P41144). The experiment in a line: Displacement of [3H]U69593 from kappa opioid receptor in guinea pig cerebellum after 1 hr by liquid scintillation counting analysis. Summed up:
(§1)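 Radioligand displacement from membranes used [³H]DAMGO for μ and [³H]DPDPE for δ, both on mouse whole brain without cerebellum. For κ it used [³H]U-69,593 on guinea pig cerebellum. Values are means of three samples.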
In general terms: In a radioligand displacement assay an active substance lowers the binding of a labelled ligand.

The target in experiment [2] is T1, Kappa-type opioid receptor (Homo sapiens, UniProt P41145). The experiment in a line: Agonist activity at human recombinant kappa opioid receptor expressed in CHO cells after 2 hrs by [35S]-GTPgammaS binding assay relative to control. It is filed as functional, cell-based. An outline of the steps:
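CHO cell membranes carrying the recombinant human κ receptor were incubated with [³⁵S]GTPγS, GDP and the test agent. U-69,593 served as the reference κ agonist. Values are means of four samples.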
Background: Binding of GTPγS marks nucleotide exchange on a G protein.

Experiment [3] addresses Delta-type opioid receptor (Mus musculus, UniProt P32300). The experiment in a line: Displacement of [3H]DPDPE from delta opioid receptor in mouse whole brain membranes without cerebellum after 1 hr by liquid scintillation counting analysis. Format: cell membranes, Membrane. An outline of the steps: as §1
Experiment [4] is described as follows: Selectivity ratio of Ki for mu opioid receptor in mouse whole brain membranes without cerebellum to Ki for kappa opioid receptor in guinea pig cerebellum. It is filed as cell membranes.
Experiment [5] is described as follows: Selectivity ratio of Ki for delta opioid receptor in mouse whole brain membranes without cerebellum to Ki for kappa opioid receptor in guinea pig cerebellum. Format: cell membranes.
In experiment [6] the target is T1, Kappa-type opioid receptor. The experiment in a line: Agonist activity at human recombinant kappa opioid receptor expressed in CHO cells after 2 hrs by [35S]-GTPgammaS binding assay. It is filed as functional, cell-based. An outline of the steps: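 CHO cell membranes carrying the recombinant human κ receptor were incubated with [³⁵S]GTPγS, GDP and the test agent. Values are means of four samples.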

In the next experiment the target is Mu-type opioid receptor (Mus musculus, UniProt P42866). The experiment in a line: Displacement of [3H]DAMGO from mu opioid receptor in mouse whole brain membranes without cerebellum after 1 hr by liquid scintillation counting analysis. It is filed as cell membranes, Membrane. Summed up:
as §1

Sequence of Kappa-type opioid receptor (Cavia porcellus, UniProt P41144) (P41144 whole entry): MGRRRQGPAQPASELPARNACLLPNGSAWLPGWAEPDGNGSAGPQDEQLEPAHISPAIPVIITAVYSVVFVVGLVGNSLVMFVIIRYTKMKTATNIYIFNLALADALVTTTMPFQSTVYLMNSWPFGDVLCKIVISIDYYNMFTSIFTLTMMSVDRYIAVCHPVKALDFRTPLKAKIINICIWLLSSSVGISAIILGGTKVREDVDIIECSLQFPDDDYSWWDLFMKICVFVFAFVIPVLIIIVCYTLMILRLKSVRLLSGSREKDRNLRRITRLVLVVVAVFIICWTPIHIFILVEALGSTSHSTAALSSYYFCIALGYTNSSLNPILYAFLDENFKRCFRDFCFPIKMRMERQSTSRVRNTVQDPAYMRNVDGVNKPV
Sequence of Mu-type opioid receptor (P42866 whole entry): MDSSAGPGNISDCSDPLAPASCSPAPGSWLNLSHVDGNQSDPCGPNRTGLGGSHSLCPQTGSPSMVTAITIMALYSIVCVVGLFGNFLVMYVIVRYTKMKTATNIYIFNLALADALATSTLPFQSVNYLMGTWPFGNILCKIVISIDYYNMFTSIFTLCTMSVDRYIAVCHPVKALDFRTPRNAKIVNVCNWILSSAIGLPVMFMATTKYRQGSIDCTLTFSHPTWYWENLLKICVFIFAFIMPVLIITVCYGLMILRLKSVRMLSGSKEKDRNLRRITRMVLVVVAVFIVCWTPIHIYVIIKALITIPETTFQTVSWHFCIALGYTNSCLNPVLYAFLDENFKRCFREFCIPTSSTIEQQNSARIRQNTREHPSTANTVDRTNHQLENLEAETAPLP
Sequence of Delta-type opioid receptor (P32300 whole entry): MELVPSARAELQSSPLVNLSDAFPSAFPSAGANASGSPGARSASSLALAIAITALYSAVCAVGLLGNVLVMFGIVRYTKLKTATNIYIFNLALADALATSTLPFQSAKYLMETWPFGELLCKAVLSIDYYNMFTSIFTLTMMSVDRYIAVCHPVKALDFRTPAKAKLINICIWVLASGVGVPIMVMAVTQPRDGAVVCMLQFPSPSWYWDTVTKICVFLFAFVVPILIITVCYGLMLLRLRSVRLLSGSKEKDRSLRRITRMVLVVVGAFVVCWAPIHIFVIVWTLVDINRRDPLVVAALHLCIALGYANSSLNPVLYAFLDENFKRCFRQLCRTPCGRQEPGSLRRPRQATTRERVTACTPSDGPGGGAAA
T1 sequence (P41145 whole entry): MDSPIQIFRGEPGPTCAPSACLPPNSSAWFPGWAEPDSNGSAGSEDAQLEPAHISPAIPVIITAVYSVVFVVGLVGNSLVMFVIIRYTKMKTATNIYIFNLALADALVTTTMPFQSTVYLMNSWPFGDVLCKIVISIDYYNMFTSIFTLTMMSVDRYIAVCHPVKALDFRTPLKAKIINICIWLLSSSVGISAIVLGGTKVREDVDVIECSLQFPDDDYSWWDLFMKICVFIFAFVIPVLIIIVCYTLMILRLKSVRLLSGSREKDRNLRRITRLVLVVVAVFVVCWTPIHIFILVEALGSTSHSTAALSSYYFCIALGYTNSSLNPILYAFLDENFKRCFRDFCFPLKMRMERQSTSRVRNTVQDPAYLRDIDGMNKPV

Broadly, the Ki is the equilibrium dissociation constant of an inhibitor or competing ligand from its target. Read a low Ki as higher affinity. As usually defined, the Emax is the maximal effect, on the per cent scale that the assay sets. Usually EC50 stands for the concentration needed to bring the measured effect to its halfway point. With `CN(CCC[C@]1(O)[C@H]2CCN(C)[C@@H]1Cc1ccc(O)c(O)c12)C(=O)/C=C/c1ccoc1`, the Ki in experiment [1] was 0.735 nM; in experiment [3], 35.7 nM; at Mu-type opioid receptor, 2.77 nM. In addition, the Emax in experiment [2] is 90.4%. In addition, the figures for the Ratio Ki in experiment [4] and in experiment [5] were 3.77 and 48.6, respectively. Further, the EC50 in experiment [6] worked out at 11.3 nM.
Consider `CC(C)CN1CC[C@H]2c3c(ccc(O)c3O)C[C@@H]1[C@]2(O)CCCN(C)C(=O)/C=C/c1ccoc1`, for which the Ki is 0.59 nM in experiment [1], 514 nM in experiment [3] and 46.2 nM at Mu-type opioid receptor. For the same molecule, the Emax in experiment [2] turned out to be 99.5%. Moreover, the Ratio Ki in experiment [4] amounted to 78.4; in experiment [5], 872. In addition, in experiment [6], the concentration giving a half-maximal response (EC50) was 8.07 nM.
Consider `CN(CCC[C@]1(O)[C@H]2CCN(CCF)[C@@H]1Cc1ccc(O)c(O)c12)C(=O)/C=C/c1ccoc1`, for which the inhibitory constant (Ki) in experiment [1] was 0.507 nM; in experiment [3] it was > 1000 nM; on Mu-type opioid receptor it was 8.39 nM. Also, the Emax in experiment [2] amounted to 95.2%. Further, the Ratio Ki in experiment [4] was 16.6. In addition, the EC50 in experiment [6] is 2.23 nM.
In the case of `CCN1CC[C@H]2c3c(ccc(O)c3O)C[C@@H]1[C@]2(O)CCCN(C)C(=O)/C=C/c1ccoc1`, the Ki was 0.625 nM in experiment [1], 512 nM in experiment [3] and 11 nM at Mu-type opioid receptor. Moreover, the Emax in experiment [2] turned out to be 97.4%. Besides, the Ratio Ki in experiment [4] worked out at 17.6; in experiment [5], 818. Further, in experiment [6], the EC50 was determined as 3.79 nM.
For `CN(CCC[C@]1(O)[C@H]2CCN(CC(F)(F)F)[C@@H]1Cc1ccc(O)c(O)c12)C(=O)/C=C/c1ccoc1`, the inhibition constant (Ki) in experiment [1] is 4.58 nM; in experiment [3], > 1000 nM; on Mu-type opioid receptor, > 1000 nM. Besides, the Emax in experiment [2] was determined as 89%. In addition, the EC50 in experiment [6] stood at 32.2 nM.
For `CCCN1CC[C@H]2c3c(ccc(O)c3O)C[C@@H]1[C@]2(O)CCCN(C)C(=O)/C=C/c1ccoc1`, the Ki in experiment [1] was 0.328 nM; in experiment [3], 176 nM; on Mu-type opioid receptor, 19.2 nM. In addition, the maximum response (Emax) in experiment [2] is 86.5%. Besides, the Ratio Ki is 58.4 in experiment [4] and 537 in experiment [5]. For the same molecule, the EC50 in experiment [6] was 2.72 nM.
Turning to `CN(C(=O)/C=C/c1ccoc1)[C@@H]1CC[C@@]2(O)[C@H]3Cc4ccc(O)c5c4[C@@]2(CCN3CC2CC2)[C@H]1O5`, the Emax in experiment [2] amounted to 98.1%.
For the molecule `CN(CCC[C@]1(O)[C@H]2CCN(CC(F)F)[C@@H]1Cc1ccc(O)c(O)c12)C(=O)/C=C/c1ccoc1`, the Ki in experiment [1] was 2.19 nM; in experiment [3] it was > 1000 nM; on Mu-type opioid receptor, > 1000 nM. Moreover, in experiment [2], the Emax was determined as 101%. In addition, the EC50 in experiment [6] worked out at 22.4 nM.
